Test [1] deals with Rattus norvegicus. Nature of the test: Antinociceptive activity in sc dosed Sprague-Dawley rat assessed as increase in latency time after 1 hr by hot plate method. In kind it is functional. Summed up:
(§1)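 Rats (n = 6/group) were dosed s.c. 30 min before testing on a hot-plate held at 52 °C, 30 s cut-off. Reaction latency was read at 1 and 2 h and expressed as % increase over each group's pre-drug basal latency, with indomethacin as the reference control. Groups were compared by ANOVA and Duncan's test.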
For orientation: Hot-plate and tail-flick tests time the reaction to a heat stimulus.

In test [2] the test system is Rattus norvegicus. Briefly: Antinociceptive activity in sc dosed Sprague-Dawley rat assessed as increase in latency time after 2 hrs by hot plate method. In kind it is functional. Summed up:
as §1

Test [3] deals with Rattus norvegicus. Nature of the test: […] in Sprague-Dawley rat assessed as inhibition of indomethacin-induced gastric lesions severity at 6.88 mg/kg, sc. The settings on record: Stomach, route subcutaneous. It counts as functional. In outline:
(§2)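 Sprague-Dawley rats (120–130 g, food and water ad libitum) got indomethacin 20 mg/kg s.c. to induce gastric mucosal damage, with the test agent given s.c. at the time of indomethacin injection. Rats were killed 24 h later. Stomachs were opened along the greater curvature, rinsed with saline, and lesions counted and severity-scored on a previously described scale. Results are % decrease versus the indomethacin control.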

The test system of test [4] is Mus musculus. Nature of the test: Antinociceptive activity in Swiss Albino mouse assessed as inhibition of acetic acid-induced writhes per 30 min at 6.88 mg/kg, sc. The settings on record: 0.5 h, read-out: Inhibition.
For test [5], the system named is Rattus norvegicus. Nature of the test: Inhibition of carrageenan-induced paw oedema in Sprague-Dawley rat at 6.88 mg/kg, sc after 1 hr. It counts as functional. As to conditions: read-out: Inhibition, route subcutaneous. Summed up:
(§3)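 Rats (n = 6/group) got the test agent s.c. (0.5 mL) as a 30 min pretreatment. Oedema was induced by sub-plantar 1% lambda-carrageenan in saline into the right hind paw, with saline in the contralateral paw. Paw volume was measured by plethysmometer before injection and at 1, 2, 3 and 4 h, and expressed as % change from pre-drug values.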
A general note: Carrageenan injected into the paw causes an acute inflammation.

The test system of test [6] is Rattus norvegicus. Briefly: Antinociceptive activity in Sprague-Dawley rat assessed as inhibition of number of indomethacin-induced gastric lesions at 6.88 mg/kg, sc. It counts as functional. The settings on record: Stomach, route subcutaneous. In outline: as §2
For test [7], the system named is Rattus norvegicus. Nature of the test: Inhibition of carrageenan-induced paw oedema in Sprague-Dawley rat at 6.88 mg/kg, sc after 3 hrs. It counts as functional. The settings on record: read-out: Inhibition, route subcutaneous. Summed up:
as §3

Test [8] relates to Rattus norvegicus. Briefly: Antinociceptive activity in Sprague-Dawley rat at 6.88 mg/kg, sc assessed as increase in latency time after 1 hr by hot plate method. It counts as functional. As to conditions: route subcutaneous. In outline:
as §1

Test [9] has as its system Rattus norvegicus. Nature of the test: Inhibition of carrageenan-induced paw oedema in Sprague-Dawley rat at 6.88 mg/kg, sc after 2 hrs. In kind it is functional. The settings on record: read-out: Inhibition, route subcutaneous. In outline:
as §3

Test [10] concerns Rattus norvegicus. Nature of the test: Inhibition of carrageenan-induced paw oedema in Sprague-Dawley rat at 6.88 mg/kg, sc after 4 hrs. In kind it is functional. As to conditions: read-out: Inhibition, route subcutaneous. Summed up: as §3
The test system of test [11] is Rattus norvegicus. Briefly: Antinociceptive activity in Sprague-Dawley rat at 6.88 mg/kg, sc assessed as increase in latency time after 2 hrs by hot plate method. In kind it is functional. As to conditions: route subcutaneous. In outline: as §1
For test [12], the system named is Rattus norvegicus. Nature of the test: Antinociceptive activity in Sprague-Dawley rat at 5.40 mg/kg, sc assessed as increase in latency time after 2 hrs by hot plate method. In kind it is functional. The settings on record: dose 5.4 mg/kg; route subcutaneous. Summed up:
as §1

Test [13] concerns Rattus norvegicus. Nature of the test: Inhibition of carrageenan-induced paw oedema in Sprague-Dawley rat at 5.40 mg/kg, sc after 1 hr. In kind it is functional. The settings on record: read-out: Inhibition, route subcutaneous. In outline:
as §3

Test [14] concerns Rattus norvegicus. Nature of the test: Antinociceptive activity in Sprague-Dawley rat assessed as inhibition of number of indomethacin-induced gastric lesions at 5.40 mg/kg, sc. It counts as functional. As to conditions: Stomach, route subcutaneous. Summed up: as §2
In test [15] the test system is Mus musculus. Nature of the test: Antinociceptive activity in Swiss Albino mouse assessed as inhibition of acetic acid-induced writhes per 30 min at 5.40 mg/kg, sc. As to conditions: 0.5 h.
Test [16] has as its system Rattus norvegicus. Briefly: Inhibition of carrageenan-induced paw oedema in Sprague-Dawley rat at 5.40 mg/kg, sc after 4 hrs. In kind it is functional. The settings on record: read-out: Inhibition, route subcutaneous. Summed up: as §3
Test [17] deals with Rattus norvegicus. Nature of the test: Inhibition of carrageenan-induced paw oedema in Sprague-Dawley rat at 5.40 mg/kg, sc after 3 hrs. The settings on record: read-out: Inhibition, route subcutaneous. It counts as functional. Summed up:
as §3

In test [18] the test system is Rattus norvegicus. Briefly: […] in Sprague-Dawley rat assessed as inhibition of indomethacin-induced gastric lesions severity at 5.40 mg/kg, sc. The settings on record: Stomach, route subcutaneous. In kind it is functional. Summed up:
as §2

Test [19] relates to Rattus norvegicus. Briefly: Inhibition of carrageenan-induced paw oedema in Sprague-Dawley rat at 5.40 mg/kg, sc after 2 hrs. It counts as functional. The settings on record: read-out: Inhibition, route subcutaneous. Summed up:
as §3

The subject of test [20] is Rattus norvegicus. Nature of the test: Antinociceptive activity in Sprague-Dawley rat at 5.40 mg/kg, sc assessed as increase in latency time after 1 hr by hot plate method. It counts as functional. The settings on record: dose 5.4 mg/kg; route subcutaneous. In outline:
as §1

Consider `COc1ccc2c(c1)c(CC(=O)O)c(C)n2C(=O)c1ccc(Cl)cc1` [INDOMETHACIN], for which the Activity was found to be 176.7% in test [1] and 286.6% in test [2].

On to `COc1ccc2c(c1)c(CCNC(C)=O)c1n2CC(c2ccccc2)=C(C#N)C1=N`, for which the inhibition in vivo at 6.88 mg/kg was 53.6% in [3]; 40.7% in test [4]; 52.2% in test [5]; 30.2% in test [6]; 48% in test [7]; 55.2% in test [9]. Further, in test [10], the inhibition in vivo at 6.88 mg/kg is 36.3%. Moreover, the figures for the Activity in test [8] and in [11] were 31.7% and 56.2%, respectively.

In the case of `COc1ccc2c(c1)c(CCNC(C)=O)c1n2C(=N)C=C1NN`, the values for the Activity in [12] and in test [20] were 243.7% and 43.7%, respectively. In addition, the inhibition in vivo at 5.4 mg/kg was 54.8% in [13]; 53.9% in test [14]; -81.1% in test [15]; 36.8% in test [16]; 44.2% in test [17]; 57.7% in test [18]. For the same molecule, the inhibition in vivo at 5.4 mg/kg in test [19] worked out at 52.6%.

The record behind these values is ChEMBL document CHEMBL1147958, “Evaluation of the anti-inflammatory and anti-nociceptive activities of novel synthesized melatonin analogues” (2007).
